Assay outcomes (PubChem BioAssay)
Shown are actives, neighbours in structure and some others; about 3.8% of the full set was active somewhere.
OX1R antag-1: OX1R (HCRTR1) antagonists, primary screen, fluorescence, CHO/OX1R cells, Fluo-8 calcium, orexin A; Orexin/Hypocretin receptor type 1 (Homo sapiens), O43613; Fluo-8 calcium fluorescence; inhibition, % at 5 µM; 0.43% of 330,000 active; AID 434989, 2010;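 active = inhibition above its plate's threshold, mean inhibition of all tested compounds on the plate plus 3 SD, cut at about 37% in these data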;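 note: 0% = orexin A challenge wells and 100% = SB-334867-A antagonist wells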
GPR7 antagonist: GPR7 receptor antagonists, primary screen, cell-based, fluorescence, single concentration. GPR7-expressing cells, fluorescence antagonist assay. inhibition, % at 4.4 µM. 1.1% of 290,000 active. AID 1861, 2009; in the data active = inhibition above about 16%, passing the limit was not always enough;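 note: cells stimulated with the agonist NPW; 0% = agonist with vehicle and 100% = vehicle without agonist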
Target sequence (P48145 whole entry, looked up): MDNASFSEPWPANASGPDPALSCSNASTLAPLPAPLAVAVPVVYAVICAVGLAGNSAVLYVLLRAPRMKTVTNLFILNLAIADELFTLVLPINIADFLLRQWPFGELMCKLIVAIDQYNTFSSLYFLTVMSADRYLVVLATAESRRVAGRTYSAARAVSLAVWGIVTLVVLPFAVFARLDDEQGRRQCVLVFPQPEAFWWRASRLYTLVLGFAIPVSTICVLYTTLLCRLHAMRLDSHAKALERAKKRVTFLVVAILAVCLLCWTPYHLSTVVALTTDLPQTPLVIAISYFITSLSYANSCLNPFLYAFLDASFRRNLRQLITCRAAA
OX1R antag-2: antagonists of human orexin 1 receptor (OX1R); inhibition, % at 6.6 µM; Orexin/Hypocretin receptor type 1 (Homo sapiens), O43613; 1.8% of 330,000 active; OX1R-expressing cells, FRET antagonist read-out; in the data active = inhibition mostly above about 38%, no sharp cut-off; inactive = mostly below about 40%;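 note: 0% = agonist challenge alone and 100% = reference antagonist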
MPTP block: mitochondrial permeability transition pore inhibitors, primary screen, biochemical, isolated mouse mitochondria, absorbance. inhibition, % at 10 µM. 1.4% of 360,000 active. Ca2+ swelling absorbance, 30 min. AID 602449, 2012;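 active = inhibition of 50% or more, scaled per plate between neutral and stimulator controls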;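 note: 0% = DMSO wells given calcium and 100% = 1 mM EGTA wells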
CHO parental Ca: ATP-evoked calcium signal inhibitors, parental CHO, primary screen, counter-screen for OX1R antagonist project, cell-based, fluorescence, Fluo-8 calcium dye. parental CHO-K1, ATP-induced calcium, Fluo-8 fluorescence. inhibition, % at 5.6 µM. 0.63% of 330,000 active. AID 463079, 2010;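 active = inhibition above that plate's mean sample inhibition plus 3 SD, cut at about 26% in these data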;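 note: 0% = ATP-challenged DMSO wells and 100% = DMSO wells without ATP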
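Test system: untransfected parental CHO cell line; also added: ATP stimulus; dosing: 5.6 µM, single dose; signal: calcium-sensitive Fluo-8 fluorescence; measure: percent inhibition of ATP-evoked calcium rise, normalized to controls; benchmarks: low control ATP plus DMSO, high control DMSO only; replication: one well per compound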
MPTP counter: fluorescence retest of MPTP screen hits in isolated mitochondria, single concentration; shares compounds with MPTP block; membrane potential, Rhodamine 123 fluorescence; inhibition, % at 10 µM; 78% of 5,000 active; in the data active = inhibition above about 22%;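 note: 0% = DMSO vehicle and 100% = positive control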
MPTP abs DR: mitochondrial permeability transition pore inhibitors, dose response, biochemical, absorbance, uHTS hits | AID 651561, 2012 | shares compounds with MPTP block | 58% of 780 active | isolated mitochondria swelling | IC50, µM; in the data active = IC50 below about 20 µM
MPTP cs DR: fluorescent counter-screen in isolated mitochondria, dose response, counter-screen for MPTP inhibitor project, biochemical, fluorescence, uHTS hits | shares compounds with MPTP block | isolated mitochondria counterscreen, fluorescence read-out | IC50, µM | 49% of 780 active | AID 651564, 2012; in the data active = IC50 below about 80 µM
The depositor's hits bear a star; i = inactive; . = not tested or not shown.

SMILES | OX1R antag-1 | GPR7 antagonist | OX1R antag-2 | MPTP block | CHO parental Ca | MPTP counter | others
c1ccc(-c2nnc(-c3ccccc3)nn2)cc1 | -2 | -20 | 1 | 0 | -3 | .
COc1ccc(CCNc2nc(C)nc3c2oc2ccccc23)cc1OC | 31 | 13 | 54* | 71* | 58* | 91*
COc1ccc(C)cc1NC(=O)CNC(=O)[C@@H]1Cc2ccccc2CN1 | -28 | -2 | 6 | 0 | -15 | .
S=C(NCc1ccco1)Nc1cc(Cl)c(Cl)cc1Cl | -2 | 16 | 14 | 88* | -9 | 85*
COc1cc2c(cc1OC)CN(CCC(C)c1ccc(Cl)cc1)CC2 (configuration not stated) | -29 | . | 2 | -1 | -25 | .
Cc1cc2c(NC(=O)Nc3ccc(C(C)(C)C)cc3)cccc2nn1 | -22 | -3 | -1 | 85* | -9 | 81*
Nn1c(SCc2ccccc2)nc2c(cnn2-c2ccccc2)c1=O | -21 | 0 | 13 | 2 | 4 | .
COc1cccc(CNC(=O)CN2C(=O)COc3ccc(S(=O)(=O)N4CCCC4)cc32)c1 | -9 | -10 | 10 | 0 | -4 | .
Cc1ccc(Nc2nc3nonc3[nH]c2=O)cc1Cl | 20 | 1 | 43 | 92* | 28 | 99*
CCCN1C(=O)/C(=C/c2cc(C)n(C)c2C)SC1=Nc1ccc(OCC)cc1 | -26 | -7 | 13 | 27 | -17 | .
O=C(NCC1CCCO1)c1ccc(OC2CCN(C(=O)C3CC3)CC2)cc1 (configuration not stated) | -12 | -8 | 4 | 0 | -4 | .
Oc1ccccc1C=NNC(=S)Nc1ccc(F)cc1 | . | . | . | 63* | . | 71*
O=[N+]([O-])C1=CC=C2C(=NC3(CCCCC3)N2O)C1=NC1CCCCC1 | -9 | -8 | -2 | 4 | 2 | .
Cc1ccc(-c2cc(C(=O)NCc3ccc4c(c3)OCO4)[nH]n2)c(O)c1C | -13 | -10 | 7 | 61* | -14 | 71*
COc1ccc(/C=C2\N=C(C)OC2=O)cc1OC(C)=O | . | -13 | . | 0 | . | .
CCOC(=O)C1CCN(C(=O)c2cc3c(=O)n4ccccc4nc3n2C)CC1 | -11 | -7 | 25 | 0 | -2 | .
CN(C)CCOC(C1CCCCC1)C1CCCCC1 | -26 | 34* | 7 | 74* | -9 | -3 | MPTP abs DR=15*;MPTP cs DR=>80
O=C(NCc1ccco1)c1cc([N+](=O)[O-])ccc1N1CCCCC1 | -23 | 6 | 34 | 3 | -11 | .
CC(NC(=O)/C=C/c1ccc(Br)cc1)c1ccc(Cl)cc1 (configuration not stated) | -31 | 4 | 25 | 78* | 1 | 84*
COC(=O)c1ccc(NC(=S)NC2CC3CCC2C3)cc1 (configuration not stated) | 1 | -11 | 20 | 101* | 2 | 91*
CCCCNC(=O)CN(c1cccc(Br)c1)S(C)(=O)=O | -10 | -9 | 12 | -1 | -12 | .
COc1ccc(CN(C)C(=O)Cn2cnc3c(NCc4ccccc4)ncnc32)cc1OC | -10 | . | 29 | 0 | -8 | .
Cc1cc2c(NCCc3ccccc3)ncnc2s1 | 49* | 18 | 54* | 103* | 64* | 95*
CCc1c(C)nc2ncnn2c1NCCc1ccc(Cl)cc1 | 24 | 0 | 49 | 90* | 32 | 40*
FC(F)(F)C1=Nc2cccc3cccc(c23)N1 | . | . | . | 103* | . | 71*
SMILES | OX1R antag-1 | GPR7 antagonist | OX1R antag-2 | MPTP block | CHO parental Ca | MPTP counter | others
Cc1cc(-c2csc(NC(=O)c3ccc(S(=O)(=O)N(C)C)cc3)n2)c(C)n1-c1ccccc1 | -4 | 4 | 2 | -2 | -1 | .
Cc1ccc(C)c(C(=O)COC(=O)CN2C(=O)C3C4C=CC(C4)C3C2=O)c1 (configuration not stated) | -17 | -13 | 1 | -1 | -13 | .
CCNC(=O)COC(=O)c1cccc(Br)c1 | -10 | -8 | 2 | 1 | -6 | .
COc1cccc(NC(=O)C2CCCO2)c1 (configuration not stated) | -12 | 1 | -11 | 2 | -8 | .
Cc1ccc(S(=O)(=O)/N=C2/NC(=O)/C(=C/c3ccccc3)S2)cc1 | -26 | -9 | 48 | 18 | -20 | .
Cc1nn(C)c(Cl)c1NC(=O)OCc1ccc(Cl)cc1Cl | -3 | -6 | 11 | 87* | 18 | 92*
c1ccc(-c2nc(SCc3nc4ccccc4[nH]3)c3oc4ccccc4c3n2)cc1 | -2 | . | 14 | 50* | -13 | 85*
Cc1cc(/C=C2\Sc3ccccc3N2C)cc(C)[n+]1CC1CCCO1 (configuration not stated) | . | -3 | . | 75* | . | 84*
CCOc1cccc(CNCCO)c1OCc1ccc(Cl)cc1Cl | -24 | 2 | 18 | 94* | -14 | 2 | MPTP abs DR=4.5*;MPTP cs DR=20*
CCN1/C(=C\c2ccc3cc(C)ccc3[n+]2CC)Sc2cc(C)c(C)cc21 | . | 9 | . | 85* | . | 85*
Cc1nc(SC2CC(=O)N(c3ccccc3)C2=O)n[nH]1 (configuration not stated) | 0 | -4 | -4 | -2 | -2 | .
Cc1[nH]c(C)c(S(=O)(=O)NCc2ccco2)c1C(=O)N1CCCCC1 | -5 | -9 | 9 | -2 | 7 | .
Cc1cccc(N=Cc2[nH]c3ccc(Br)c(Cl)c3c2O)c1 | -1 | 1 | 21 | 97* | 3 | 0 | MPTP abs DR=7.9*;MPTP cs DR=<2.5*
O=C(COC(=O)Cc1c(Cl)cccc1Cl)NCC1CCCO1 (configuration not stated) | 3 | -15 | 0 | -1 | -11 | .
Cc1nc(-c2ccccc2)cc(N2CCCC2)n1 | -5 | 2 | 8 | 2 | -9 | .
CC1(C)Cc2c(cnn2-c2ccc(F)cc2)C(NC(=O)CCCN2CCCCC2=O)C1 (configuration not stated) | -15 | -14 | -7 | -1 | -9 | .
COc1ccc(N=Cc2cc(Cc3ccccc3Cl)cc([N+](=O)[O-])c2O)cc1OC | -10 | -10 | 10 | 62* | -9 | -5
COc1ccccc1N1CCN(C2CCCN(C(=O)c3ccsc3)C2)CC1 (configuration not stated) | -22 | 5 | 13 | -1 | -15 | .
O=C(Nc1ccc(Cl)cc1)N1CCC(c2nc(-c3ccc(F)cc3)no2)CC1 | 33 | -2 | 15 | 90* | 11 | 76*
OCCCCc1nccc2c1[nH]c1ccccc12 | -1 | -4 | 8 | 1 | -9 | .
COc1ccc(NS(=O)(=O)c2ccc(N3CCCC3)c(NC(=S)Nc3ccc(SC(F)F)cc3)c2)cc1 | 11 | -1 | 0 | 64* | 23 | 81*
CC(C)[C@H](NC(=O)c1ccc(Cl)c([N+](=O)[O-])c1)C(=O)NCc1ccc(Cl)cc1Cl | -35 | -5 | 28 | 86* | -19 | 93*
C=CCOC(=O)C1=C(C)NC(SCC(=O)Nc2ccc(C)c(Cl)c2)=C(C#N)C1c1ccco1 (configuration not stated) | -23 | -21 | 15 | 72* | -3 | 77*
